One test addresses T1, human DP1 receptors (Homo sapiens, UniProt Q13258).
T1 sequence (Q13258 1-359): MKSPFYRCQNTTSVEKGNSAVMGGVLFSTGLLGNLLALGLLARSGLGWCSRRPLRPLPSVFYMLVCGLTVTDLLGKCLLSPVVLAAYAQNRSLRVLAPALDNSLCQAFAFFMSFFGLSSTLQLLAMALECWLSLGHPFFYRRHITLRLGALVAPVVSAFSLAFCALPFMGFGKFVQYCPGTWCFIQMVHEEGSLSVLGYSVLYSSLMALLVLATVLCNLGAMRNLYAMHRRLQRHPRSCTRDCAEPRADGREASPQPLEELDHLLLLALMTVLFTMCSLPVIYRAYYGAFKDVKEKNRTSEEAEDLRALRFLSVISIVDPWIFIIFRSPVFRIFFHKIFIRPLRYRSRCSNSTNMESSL
Nature of the test: cAMP TR-FRET counter screen in C6-glioma cells, DP1. It is filed as cell-based. Conditions: read-out: DP1 KB; Schild KB; C6-glioma cells overexpressing DP1; agonist BW245C. In short, it runs like this:
(§1)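 Rat C6 glioma cells stably expressing the human receptor, seeded 4,000/well overnight; 0.5 h in HBSS with 20 μM rolipram at room temperature; test compound for 10 or 50 min, then rising agonist concentrations for 40 min. Lysis, cAMP-d2/anti-cAMP-Cryptate TR-FRET (F665/F590).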
(In TR-FRET formats the signal depends on donor and acceptor labels being close together.)

The target of a further test is human IP receptors (Homo sapiens, UniProt P43119). Description: cAMP TR-FRET counter screen in C6-glioma cells, IP. The format is cell-based. Conditions: read-out: IP KB; Schild KB; C6-glioma cells overexpressing IP; agonist iloprost. In short, it runs like this: as §1
human IP receptors, sequence (P43119 whole entry): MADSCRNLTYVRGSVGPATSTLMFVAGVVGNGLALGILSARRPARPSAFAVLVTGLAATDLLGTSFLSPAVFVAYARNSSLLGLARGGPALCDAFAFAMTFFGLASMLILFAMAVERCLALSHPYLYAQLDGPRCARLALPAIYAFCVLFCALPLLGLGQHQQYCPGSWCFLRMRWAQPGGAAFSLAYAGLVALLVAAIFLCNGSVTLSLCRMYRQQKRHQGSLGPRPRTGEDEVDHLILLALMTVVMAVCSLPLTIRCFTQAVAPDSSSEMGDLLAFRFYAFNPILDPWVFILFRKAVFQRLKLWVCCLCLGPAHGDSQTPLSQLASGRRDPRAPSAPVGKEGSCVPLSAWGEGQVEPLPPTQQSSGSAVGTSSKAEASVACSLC

Consider `COc1ccc2cc(OCC3(C(=O)O)CN(C(=O)c4ccc(F)cc4)C3)ccc2c1` [PF-04418948], for which the Kb on human DP1 receptors is 48.3 µM; on human IP receptors, 1.7 µM.

These data come from article PMC6633905 (Molecular pharmaceutics, 2018).
